Measurements taken from ChEMBL document CHEMBL2385037, “Bioactive dimeric carbazole alkaloids from Murraya koenigii” (J Nat Prod, 2013).

How the values were obtained:
[1] = Antioxidant activity assessed as nitric oxide scavenging activity after 150 mins by Greiss method; format: functional
[2] = Antioxidant activity assessed as hydroxyl radical scavenging activity after 15 mins by spectrophotometric analysis; format: functional
[3] = test system: Radical scavenging activity; assay: Antioxidant activity assessed as DPPH free radical scavenging activity by spectrophotometric analysis; format: functional
[4] = target: T1, Albumin (Bos taurus, UniProt P02769); assay: Binding affinity to bovine serum albumin assessed decrease in fluorescence at 1 to 2.5 uM at 60 nm wavelength by fluorescence spectrophotometric analysis; format: ADME; details: cattle, isolated protein
T1 sequence (P02769 whole entry): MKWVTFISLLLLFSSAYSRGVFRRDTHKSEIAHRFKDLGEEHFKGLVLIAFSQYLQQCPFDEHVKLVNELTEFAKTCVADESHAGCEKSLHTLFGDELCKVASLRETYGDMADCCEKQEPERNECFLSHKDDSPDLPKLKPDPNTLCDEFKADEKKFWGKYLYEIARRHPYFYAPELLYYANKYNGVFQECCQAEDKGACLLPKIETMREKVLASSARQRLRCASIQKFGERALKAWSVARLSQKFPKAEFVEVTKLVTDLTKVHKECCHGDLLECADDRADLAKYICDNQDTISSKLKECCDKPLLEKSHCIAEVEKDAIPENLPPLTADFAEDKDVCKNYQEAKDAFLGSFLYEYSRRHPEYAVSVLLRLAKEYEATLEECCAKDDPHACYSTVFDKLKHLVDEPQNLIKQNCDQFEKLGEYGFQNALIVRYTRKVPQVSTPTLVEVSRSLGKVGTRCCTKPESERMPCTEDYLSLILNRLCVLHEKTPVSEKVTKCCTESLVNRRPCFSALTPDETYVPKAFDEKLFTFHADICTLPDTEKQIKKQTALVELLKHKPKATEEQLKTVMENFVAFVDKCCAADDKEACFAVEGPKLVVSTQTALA
Outline: (§1)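 Synchronous fluorescence: BSA (2 μM) is titrated with compound over 0−2.5 μM. Spectra are recorded at wavelength differences Δλ = 15 nm and Δλ = 60 nm.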

[5] = target: T1, Albumin; assay: Binding affinity to bovine serum albumin assessed decrease in fluorescence at 1 to 2.5 uM at 15 nm wavelength by fluorescence spectrophotometric analysis; format: ADME; details: cattle, isolated protein; outline: as §1
[6] = target: T1, Albumin; assay: Binding affinity to bovine serum albumin assessed blue shift at 3 uM by UV-vis spectrophotometric analysis; format: ADME; details: cattle, isolated protein
[7] = target: T1, Albumin; assay: Binding affinity to bovine serum albumin assessed as change in hypochromicity at 1 to 2.5 uM by spectrophotometric analysis relative to control; format: ADME; details: cattle, isolated protein
[8] = target: T1, Albumin; assay: Binding affinity to bovine serum albumin assessed as decrease in fluorescence intensity by Stern-Volmer plot analysis; format: ADME; details: cattle, isolated protein
Outline: (§2)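 Intrinsic fluorescence quenching: emission spectra of BSA (2 μM) are recorded with compound added over 0−2.5 μM. The quenching data are analysed by Stern–Volmer and Scatchard plots to give the quenching constant Kq, the binding constant and the number of binding sites n.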

[9] = target: T1, Albumin; assay: Binding affinity to bovine serum albumin assessed as decrease in fluorescence intensity by Scatchard plot analysis; format: ADME; details: cattle, isolated protein; outline: as §2
[10] = test system: DNA; assay: Displacement of ethidium bromide from calf thymus DNA assessed as decrease in fluorescence intensity by Stern-Volmer plot analysis; format: nucleic-acid assay; details: Bos taurus
Outline: (§3)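 Ethidium bromide displacement: emission of EB bound to CT-DNA (5 μM) is followed while compound is added over 0−50 μM. The Stern–Volmer Kq is the slope of I0/I versus [Q]. Kapp comes from KEB[EB] = Kapp[compound], taking the compound concentration at 50% loss of EB fluorescence, with KEB = 1.0 × 10^7 M−1 and [EB] = 5 μM.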

[11] = test system: DNA; assay: Displacement of ethidium bromide from calf thymus DNA assessed as decrease in fluorescence intensity by spectrophotometric analysis; format: nucleic-acid assay; details: Bos taurus; outline: as §3
[12] = test system: DNA; assay: Displacement of ethidium bromide from calf thymus DNA assessed as […] at 1 to 50 uM by fluorescence spectrophotometric analysis relative to control; format: nucleic-acid assay; details: Bos taurus; outline: as §3
[13] = test system: DNA; assay: Binding affinity to calf thymus DNA assessed as change in hypochromicity at 50 uM by UV-vis titration relative to control; format: nucleic-acid assay; details: Bos taurus
Outline: (§4)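 CT-DNA absorption titration: compound held at 50 μM while CT-DNA is raised over 0−25 μM, and electronic absorption spectra are recorded. The intrinsic binding constant Kb is fitted from [DNA]/(εa − εf) versus [DNA], with DNA counted in base pairs. εa = Aobs/[compound]; εf and εb are the free and fully bound extinction coefficients.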

[14] = test system: DNA; assay: Binding affinity to calf thymus DNA by absorption titration; format: nucleic-acid assay; details: Bos taurus; outline: as §4
[15] = Inhibition of alpha glucosidase (unknown origin) assessed as p-nitrophenyl alpha-D-glucopyranoside conversion to p-nitrophenol after 30 mins by spectrophotometric analysis; design: species or system Homo sapiens
[16] = test system: HCT-116; assay: Cytotoxicity against human HCT116 cells incubated for 24 hrs followed by compound washout measured after 48 hrs by MTT assay; format: functional, cell-based
[17] = test system: AGS; assay: Cytotoxicity against human AGS cells incubated for 24 hrs followed by compound washout measured after 48 hrs by MTT assay; format: functional, cell-based
[18] = test system: HeLa; assay: Cytotoxicity against human HeLa cells incubated for 24 hrs followed by compound washout measured after 48 hrs by MTT assay; format: functional, cell-based

Structure (SMILES) | IC50 [1] [µM] | IC50 [2] [µM] | IC50 [3] [µM] | Activity [4] | Activity [5] | Activity [6] | Activity [7] [%] | Kq [8] [×10⁵ /M] | Kb [9] [×10⁴ /M] | Kq [10] [×10⁵ /M] | Kapp [11] [×10⁵ /M] | Activity [12] [%] | Activity [13] [%] | Kb [14] [×10⁵ /M] | IC50 [15] [µM] | IC50 [16] [µM] | IC50 [17] [µM] | IC50 [18] [µM]
COc1cc2c(cc1-c1c(OC)ccc3c1[nH]c1c4c(c(C)cc13)OC(C)(C/C=C(\C)CCC=C(C)C)C=C4)c1cc(C)c3c(c1n2C)C=CC(C)(C/C=C(\C)CCC=C(C)C)O3 (stereo not given) | 8.6 | 13.2 | 41.8 | Active | Active | Active | 36 | 2.21 | 0.09 | 0.3 | 0.13 | 28 | 54 | 2 | 69 | – | – | –
COc1ccc2c([nH]c3c4c(c(C)cc32)OC(C)(C/C=C(\C)CCC=C(C)C)C=C4)c1-c1ccc2[nH]c3c4c(c(C)cc3c2c1O)OC(C)(C/C=C(\C)CCC=C(C)C)C=C4 (stereo not given) | 7.2 | 8.8 | 31.1 | Active | Active | Active | 36 | 2.2 | 0.72 | 0.1 | 0.5 | 22 | 55 | 2.2 | 41.2 | – | – | –
C[C@H]1O[C@H](O[C@H]2[C@H](O)[C@@H](O)[C@@H](O[C@H]3[C@H](O)[C@@H](O)C(O)O[C@@H]3CO)O[C@@H]2CO)[C@H](O)[C@@H](O)[C@@H]1N[C@H]1C=C(CO)[C@@H](O)[C@H](O)[C@H]1O (stereo not given in full) [ACARBOSE] | – | – | – | – | – | – | – | – | – | – | – | – | – | – | 15.2 | – | – | –

Further lines, with some results ahead:

IC50 [1] [µM] | IC50 [2] [µM] | IC50 [3] [µM] | Activity [4] | Activity [5] | Activity [6] | Activity [7] [%] | Kq [8] [×10⁵ /M] | Kb [9] [×10⁴ /M] | Kq [10] [×10⁵ /M] | Kapp [11] [×10⁵ /M] | Activity [12] [%] | Activity [13] [%] | Kb [14] [×10⁵ /M] | IC50 [15] [µM] | Structure (SMILES) | IC50 [16] [µM] | IC50 [17] [µM] | IC50 [18] [µM]
8.6 | 11.5 | 4.5 | – | – | – | – | – | – | – | – | – | – | – | – | Cc1cc(C(C)(C)C)c(O)c(C(C)(C)C)c1 [BUTYLATED HYDROXYTOLUENE] | – | – | –
4.7 | 19.4 | 4.7 | – | – | – | – | – | – | – | – | – | – | – | – | C[C@@H]1O[C@@H](OC[C@H]2O[C@@H](Oc3c(-c4ccc(O)c(O)c4)oc4cc(O)cc(O)c4c3=O)[C@H](O)[C@@H](O)[C@@H]2O)[C@H](O)[C@H](O)[C@H]1O [RUTIN] | – | – | –
6.5 | 12.3 | 31.9 | Active | Active | Active | 47 | 3.52 | 1.02 | 0.32 | 1.6 | 44 | 82 | 4.3 | 45.4 | COc1ccc2c([nH]c3c4c(c(C)cc32)OC(C)(C/C=C(\C)CCC=C(C)C)C=C4)c1-c1c(O)ccc2[nH]c3c4c(c(C)cc3c12)OC(C)(C/C=C(\C)CCC=C(C)C)C=C4 (stereo not given) | 22.3 | 23.2 | 17.2
